Data on 4 compounds can be found in ChEMBL document CHEMBL1137650, “An OXA-66/OXA-51-like carbapenemase and possibly an efflux pump are associated with resistance to imipenem in Acinetobacter baumannii” (2007).

Converted amounts (≈) assume the structure as drawn. Some results are limits rather than exact numbers.

Holding throughout (format): functional
Experiment [1] concerns Acinetobacter baumannii. Nature of the experiment: Antibacterial activity against imipenem-susceptible Acinetobacter baumannii ab3 by broth dilution method. In short, it runs like this:
(§1)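 Clinical isolates were collected at three Taiwan hospitals (1993–2003) and grown in tryptic soy broth at 37°C for 18 h. MIC by broth dilution following CLSI recommendations.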
(In general: Dilution methods test growth across graded concentrations, often in twofold steps.)

Experiment [2] relates to Acinetobacter baumannii. Nature of the experiment: Antibacterial activity against imipenem-susceptible Acinetobacter baumannii ab4 by broth dilution method. The essentials:
as §1

For experiment [3], the system named is Acinetobacter baumannii. Briefly: Antibacterial activity against imipenem-susceptible Acinetobacter baumannii ab8 by broth dilution method. The essentials:
as §1

For experiment [4], the system named is Acinetobacter baumannii. Nature of the experiment: Antibacterial activity against imipenem-susceptible Acinetobacter baumannii ab12 by broth dilution method. The essentials:
as §1

Experiment [5] relates to Acinetobacter baumannii. Nature of the experiment: Antibacterial activity against imipenem-susceptible Acinetobacter baumannii ab20 by broth dilution method. The essentials: as §1
Experiment [6] has as its system Acinetobacter baumannii. Briefly: Antibacterial activity against imipenem-susceptible Acinetobacter baumannii ab1308 by broth dilution method. In short, it runs like this: (§2)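 Clinical A. baumannii isolates collected at three Taiwanese hospitals, routinely grown in tryptic soy broth at 37°C for 18 h. MICs (μg ml⁻¹) were determined by broth dilution following CLSI recommendations, or by Etest strips following the manufacturer's instructions.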

In experiment [7] the test system is Acinetobacter baumannii. Briefly: Antibacterial activity against imipenem-susceptible Acinetobacter baumannii ab1254 by broth dilution method. In short, it runs like this: as §1
Experiment [8] concerns Acinetobacter baumannii. Briefly: Antibacterial activity against imipenem-susceptible Acinetobacter baumannii ab1316 by broth dilution method. In short, it runs like this:
as §2

Experiment [9] relates to Acinetobacter baumannii. Briefly: Antibacterial activity against imipenem-intermediate Acinetobacter baumannii ab1297 by broth dilution method. The essentials:
as §2

In experiment [10] the test system is Acinetobacter baumannii. Nature of the experiment: Antibacterial activity against imipenem-resistant Acinetobacter baumannii ab1265 by broth dilution method. The essentials: as §1
The subject of experiment [11] is Acinetobacter baumannii. Nature of the experiment: Antibacterial activity against imipenem-resistant Acinetobacter baumannii ab1266 by broth dilution method. In short, it runs like this: as §1
In experiment [12] the test system is Acinetobacter baumannii. Nature of the experiment: Antibacterial activity against imipenem-resistant Acinetobacter baumannii abh9 by broth dilution method. The essentials:
as §1

Experiment [13] relates to Acinetobacter baumannii. Briefly: Antibacterial activity against imipenem-resistant Acinetobacter baumannii abh11 by broth dilution method. The essentials:
as §1

The subject of experiment [14] is Acinetobacter baumannii. Briefly: Antibacterial activity against imipenem-resistant Acinetobacter baumannii abh13 by broth dilution method. In short, it runs like this: as §1
Experiment [15] deals with Acinetobacter baumannii. Briefly: Antibacterial activity against imipenem-resistant Acinetobacter baumannii abh14 by broth dilution method. In short, it runs like this:
as §1

Experiment [16] relates to Acinetobacter baumannii. Briefly: Antibacterial activity against imipenem-resistant Acinetobacter baumannii abh17 by broth dilution method. The essentials:
as §1

Experiment [17] deals with Acinetobacter baumannii. Nature of the experiment: Antibacterial activity against imipenem-resistant Acinetobacter baumannii abh18 by broth dilution method. In short, it runs like this: as §1
The test system of experiment [18] is Acinetobacter baumannii. Briefly: Antibacterial activity against imipenem-resistant Acinetobacter baumannii abh20 by broth dilution method. The essentials:
as §1

The test system of experiment [19] is Acinetobacter baumannii. Nature of the experiment: Antibacterial activity against imipenem-resistant Acinetobacter baumannii abh26 by broth dilution method. The essentials: as §1
Experiment [20] concerns Acinetobacter baumannii. Briefly: Antibacterial activity against imipenem-resistant Acinetobacter baumannii abh29 by broth dilution method. The essentials: as §1
The test system of experiment [21] is Acinetobacter baumannii. Nature of the experiment: Antibacterial activity against imipenem-resistant Acinetobacter baumannii abh36 by broth dilution method. The essentials:
as §1

Experiment [22] relates to Acinetobacter baumannii. Briefly: Antibacterial activity against imipenem-resistant Acinetobacter baumannii abh37 by broth dilution method. In short, it runs like this:
as §1

Experiment [23] concerns Acinetobacter baumannii. Briefly: Antibacterial activity against imipenem-resistant Acinetobacter baumannii abh39 by broth dilution method. The essentials:
as §1

Experiment [24] concerns Acinetobacter baumannii. Briefly: Antibacterial activity against imipenem-susceptible Acinetobacter baumannii ATCC 19606 by broth dilution method. Conditions: ATCC 19606 = CIP 70.34 = JCM 6841.

What is called MIC is the lowest concentration found to suppress growth. Regarding `NCC[C@H](O)C(=O)N[C@@H]1C[C@H](N)[C@@H](O[C@H]2O[C@H](CN)[C@@H](O)[C@H](O)[C@H]2O)[C@H](O)[C@H]1O[C@H]1O[C@H](CO)[C@@H](O)[C@H](N)[C@H]1O` [AMIKACIN], the MIC in the experiment with Acinetobacter baumannii [1] was 3 µg/mL (≈ 5.12 µM); with Acinetobacter baumannii [2], 8 µg/mL (≈ 13.7 µM); with Acinetobacter baumannii [3], 12 µg/mL (≈ 20.5 µM); against Acinetobacter baumannii [4], above 256 µg/mL; in the experiment with Acinetobacter baumannii [5], 128 µg/mL (≈ 219 µM); against Acinetobacter baumannii [6] it was above 256 µg/mL. In addition, the MIC against Acinetobacter baumannii [7], in the experiment on Acinetobacter baumannii [8], against Acinetobacter baumannii [9], in the experiment on Acinetobacter baumannii [10], against Acinetobacter baumannii [11] and in the experiment with Acinetobacter baumannii [12] was above 256 µg/mL in each case. Besides, the MIC with Acinetobacter baumannii [13], against Acinetobacter baumannii [14], in the experiment with Acinetobacter baumannii [15], against Acinetobacter baumannii [16], against Acinetobacter baumannii [17] and in the experiment with Acinetobacter baumannii [18] was above 256 µg/mL each time. The MIC against Acinetobacter baumannii [19], against Acinetobacter baumannii [20], against Acinetobacter baumannii [21], against Acinetobacter baumannii [22] and in the experiment on Acinetobacter baumannii [23] was above 256 µg/mL in each case.
`CO/N=C(\C(=O)N[C@@H]1C(=O)N2C(C(=O)[O-])=C(C[N+]3(C)CCCC3)CS[C@H]12)c1csc(N)n1` [CEFEPIME]: the MIC is 6 µg/mL (≈ 12.5 µM) against Acinetobacter baumannii [1]; 256 µg/mL (≈ 533 µM) with Acinetobacter baumannii [15]; 256 µg/mL (≈ 533 µM) with Acinetobacter baumannii [17]; 256 µg/mL (≈ 533 µM) against Acinetobacter baumannii [18]; 256 µg/mL (≈ 533 µM) in the experiment with Acinetobacter baumannii [19]; 96 µg/mL (≈ 200 µM) in the experiment with Acinetobacter baumannii [20]. The MIC in the experiment on Acinetobacter baumannii [21] and in the experiment on Acinetobacter baumannii [23] was 256 µg/mL (≈ 533 µM) throughout.
Take `CO/N=C(\C(=O)N[C@@H]1C(=O)N2C(C(=O)O)=C(COC(C)=O)CS[C@H]12)c1csc(N)n1` [CEFOTAXIME]: the MIC in the experiment with Acinetobacter baumannii [24] was 16 µg/mL (≈ 35.1 µM); against Acinetobacter baumannii [1] it was above 256 µg/mL; in the experiment on Acinetobacter baumannii [2], above 256 µg/mL; with Acinetobacter baumannii [3] it was above 256 µg/mL; in the experiment with Acinetobacter baumannii [4] it was above 256 µg/mL; against Acinetobacter baumannii [5], above 256 µg/mL. Moreover, the MIC against Acinetobacter baumannii [6], with Acinetobacter baumannii [7], in the experiment with Acinetobacter baumannii [8], against Acinetobacter baumannii [9], in the experiment with Acinetobacter baumannii [10] and in the experiment on Acinetobacter baumannii [11] was above 256 µg/mL in each case. Moreover, the MIC against Acinetobacter baumannii [12], with Acinetobacter baumannii [13], against Acinetobacter baumannii [14], in the experiment with Acinetobacter baumannii [15], in the experiment on Acinetobacter baumannii [16] and in the experiment with Acinetobacter baumannii [17] was above 256 µg/mL in each case. In addition, the MIC against Acinetobacter baumannii [18], in the experiment with Acinetobacter baumannii [19], against Acinetobacter baumannii [20], with Acinetobacter baumannii [21], in the experiment on Acinetobacter baumannii [22] and against Acinetobacter baumannii [23] was above 256 µg/mL throughout.
In the case of `CC(C)(O/N=C(\C(=O)N[C@@H]1C(=O)N2C(C(=O)[O-])=C(C[n+]3ccccc3)CS[C@H]12)c1csc(N)n1)C(=O)O` [CEFTAZIDIME], the minimal inhibitory concentration (MIC) is 48 µg/mL (≈ 87.8 µM) in the experiment with Acinetobacter baumannii [1]; 32 µg/mL (≈ 58.5 µM) against Acinetobacter baumannii [2]; 48 µg/mL (≈ 87.8 µM) with Acinetobacter baumannii [3]; 48 µg/mL (≈ 87.8 µM) against Acinetobacter baumannii [4]; 24 µg/mL (≈ 43.9 µM) against Acinetobacter baumannii [5]; above 256 µg/mL against Acinetobacter baumannii [6]. The MIC against Acinetobacter baumannii [7], with Acinetobacter baumannii [8], with Acinetobacter baumannii [9], in the experiment with Acinetobacter baumannii [10], with Acinetobacter baumannii [11] and in the experiment on Acinetobacter baumannii [12] was above 256 µg/mL each time. The MIC in the experiment on Acinetobacter baumannii [13], against Acinetobacter baumannii [14], with Acinetobacter baumannii [15], against Acinetobacter baumannii [16], in the experiment with Acinetobacter baumannii [17] and in the experiment with Acinetobacter baumannii [18] was above 256 µg/mL in each case. In addition, the minimal inhibitory concentration (MIC) against Acinetobacter baumannii [19], with Acinetobacter baumannii [20], in the experiment on Acinetobacter baumannii [21], against Acinetobacter baumannii [22] and against Acinetobacter baumannii [23] was above 256 µg/mL in each case.
